# Bioassay records: PubChem BioAssay, several laboratories
# ROMK mod = modulates human ROMK potassium channel activity; hit rate 2% among 130,000; Tet-inducible ROMK, thallium flux fluorescence; actives lie on both sides; P48048; AID 1918; B-score at 10 µM;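 active = signal ratio slope over the read window, or its plate-corrected B-score, at least 3 SD from the plate mean, either direction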;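 also: B-score of the F/F0 ratio slope over 7 to 12 s after thallium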
# Target sequence (P48048 whole entry, looked up): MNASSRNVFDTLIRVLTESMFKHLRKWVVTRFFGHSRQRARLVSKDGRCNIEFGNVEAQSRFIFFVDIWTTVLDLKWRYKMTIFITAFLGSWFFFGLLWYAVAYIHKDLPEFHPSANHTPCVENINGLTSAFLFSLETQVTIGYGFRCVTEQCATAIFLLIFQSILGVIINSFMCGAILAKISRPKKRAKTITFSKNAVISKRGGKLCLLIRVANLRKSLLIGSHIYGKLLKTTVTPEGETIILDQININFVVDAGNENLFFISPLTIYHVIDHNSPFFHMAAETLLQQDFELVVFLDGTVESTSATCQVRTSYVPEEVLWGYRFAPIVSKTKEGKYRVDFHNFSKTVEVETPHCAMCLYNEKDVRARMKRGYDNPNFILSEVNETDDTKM
# ABCB1 inh = blocks JC-1 efflux by human ABCB1 transporter | CCRF-Adr cells, flow cytometry | inhibition, % at 6.6 µM | hit rate 0.067% among 190,000 | AID 1326; in the data active = inhibition above about 40%;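 also: higher value means more JC-1 retained so stronger ABCB1 efflux block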
# PMI act hi M6P = PMI (human) activation, high substrate | coupled PMI enzyme assay, resazurin fluorescence, 20 min; active compounds read high; 1 = untreated enzyme, 0 = substrate-free blank | activation factor at 20 µM | hit rate 0.34% among 190,000 | P34949;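 active = activation factor of 2 or more at 20 µM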
# Target sequence (P34949 whole entry, looked up): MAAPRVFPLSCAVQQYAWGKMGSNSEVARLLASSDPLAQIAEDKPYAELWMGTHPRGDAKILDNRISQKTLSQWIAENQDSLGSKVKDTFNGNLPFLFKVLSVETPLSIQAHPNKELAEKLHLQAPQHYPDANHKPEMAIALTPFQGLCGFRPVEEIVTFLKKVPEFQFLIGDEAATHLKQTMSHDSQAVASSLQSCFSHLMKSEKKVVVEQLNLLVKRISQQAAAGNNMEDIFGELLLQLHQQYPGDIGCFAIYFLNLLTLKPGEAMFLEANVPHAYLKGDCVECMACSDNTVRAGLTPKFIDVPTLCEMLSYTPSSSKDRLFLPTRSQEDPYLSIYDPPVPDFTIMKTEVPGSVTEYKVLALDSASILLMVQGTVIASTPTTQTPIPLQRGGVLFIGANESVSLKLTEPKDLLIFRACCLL
#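 Test system: human phosphomannose isomerase with PGI, G6PDH, diaphorase coupling enzymes / Doses: 20 µM compound, 1% DMSO / Times: enzyme reaction with compound 20 min at room temperature / Measured by: Diaphorase-driven resazurin-to-resorufin fluorescence, excitation 544, emission 590 nm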
# PMI activator = phosphomannose isomerase (human) activation. hit rate 0.005% among 190,000. P34949. purified human PMI, coupled resazurin fluorescence, 20 min; active compounds read high; 1 = vehicle control, 0 substrate-free wells. activation factor at 20 µM;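 active = activation factor of 2 or more at 20 µM, relative to plate controls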
# KCC2 mod = modulators of human KCC2 chloride dependent transport; KCC2 cells, thallium flux FluoZin-2 fluorescence; B-score of Tl+ flux slope (higher = more flux/activation; lower = inhibition) at 10 µM; hit rate 2.2% among 190,000; AID 1456;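 active = thallium flux slope and its plate-corrected score both differing from the plate sample mean at a set confidence after two filtering rounds, in either direction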;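 also: slope of fluorescence scaled to starting intensity during 10 to 20 s after thallium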
# ABCG2 block = human ABCG2 inhibition, ABCB1 as counter-screen. Q9UNQ0. IgMXP3 cells, JC-1 efflux, flow cytometry. inhibition, % at 6.6 µM. hit rate 0.1% among 190,000. AID 1325;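 active = inhibition above 80%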
#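 test system = two drug-resistant human cell lines, ABCG2 and ABCB1 | amount = 3 million cells/mL final, two lines in 1:1 ratio | reagent = JC-1 transporter substrate | doses = one concentration, 6.6 µM final | incubation = 10 min at 25 °C | signal = flow cytometric JC-1 green MFI at 530 nm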
# KCC2 secondary = confirmation of human KCC2 transport modulators; shares compounds with KCC2 mod; hit rate 15% among 3,700; normalised thallium flux (F/F0 slope) at 10 µM; HEK293-KCC2, thallium flux, FluoZin2 fluorescence; active compounds read high;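 active = thallium flux slope above the same plate's solvent-only control mean plus 3 SD; inconclusive = the two replicate wells disagree; inactive = no significant difference from solvent-only control wells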
# KCC2 bumet counter = thallium flux despite bumetanide block in KCC2 cells, secondary assay 3. shares compounds with KCC2 mod. HEK293-KCC2 + bumetanide/ouabain, thallium flux FluoZin2; active compounds read high. normalized thallium flux at 10 µM. hit rate 49% among 3,700;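 active = thallium entry rate above the same plate's blocked-transporter control wells by more than 3 SD; inconclusive = the two repeat wells disagree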;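 also: raw slope of fluorescence over initial fluorescence between 10 and 20 s after thallium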
# KCC2 secondary2 = confirmation of human KCC2 transport modulators | hit rate 23% among 3,700 | HEK293-KCC2, thallium flux FluoZin2 fluorescence; actives lie on both sides; F/F0 rise rate, 10–20 s post-thallium | shares compounds with KCC2 mod | AID 1715 | normalized thallium flux at 10 µM;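 active = thallium flux slope more than 3 SD above or below the plate's solvent-only control mean, mostly below; inconclusive = the two repeat wells disagreed; inactive = no significant shift from solvent-only controls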
# HEK counter1 = acts in parental HEK cells, KCC2 counter-screen | HEK293 parental cells, thallium flux FluoZin2, ouabain; baseline-ratio fluorescence slope, 10–20 s after thallium | hit rate 46% among 3,700 | shares compounds with KCC2 mod | thallium flux rate (normalised fluorescence) at 10 µM;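 active = thallium flux rate significantly above the same plate's solvent-only control wells, beyond their mean plus 3 SD; inconclusive = the two replicate wells gave conflicting results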
# KCC2 ouabain = confirmation of human KCC2 modulators with ouabain; shares compounds with KCC2 mod; HEK293-KCC2, thallium flux FluoZin2 fluorescence; bidirectional: low = inhibitor, high = activator; raw Tl+ flux slope (below DMSO = inhibition, above = activation) at 10 µM; hit rate 48% among 3,700; AID 1717;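 active = thallium flux slope beyond 3 SD from same-plate DMSO control mean in most replicates, usually higher, sometimes lower; inconclusive = repeat tests gave conflicting results; inactive = no significant difference from controls in most replicates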;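 also: slope of initial-normalized fluorescence between seconds 10 and 20 after thallium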
# HEK293 Tl flux2 = parental HEK flux effect, counter-screen 2 | shares compounds with KCC2 mod | HEK293 parental, thallium flux FluoZin-2 fluorescence slope | thallium flux slope at 10 µM | hit rate 33% among 3,700 | AID 1718;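 active = thallium flux slope above the same plate's solvent-control mean plus 3 SD in both duplicate wells; inconclusive = duplicate wells that disagreed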;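 also: run without ouabain in cells lacking the KCC2 cotransporter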
# Numbers stand for hits; n = inactive; u = inconclusive; x = no result shown. Compounds with a hit are over-represented: about 3.3% of the library has one in this group of screens.
SMILES,ROMK mod,ABCB1 inh,PMI act hi M6P,PMI activator,KCC2 mod,ABCG2 block,KCC2 secondary,KCC2 bumet counter,KCC2 secondary2,HEK counter1,KCC2 ouabain,HEK293 Tl flux2
Cc1cc(=O)[nH]c2ccc(Cl)cc12,n,n,n,n,x,n,n,n,n,n,n,n
CCCCn1c(SCC(=O)Nc2ccc3c(c2)CCC3)nc2ccccc2c1=O,x,n,n,n,8.97,n,n,0.0136,n,0.0169,u,0.0204
O=C(NNC1=C(C(=O)C(F)(F)F)CCC1)c1ccc(Br)cc1,n,n,n,n,11.3,n,n,0.0243,n,0.0151,u,0.0122
CCCN1C=CC(=CC=C(C#N)C#N)C=C1,x,x,x,x,-7.81,x,0.00215,-0.00144,0.0233,u,0.00659,u
NNC(=S)Nc1ccc(Cl)cc1,n,n,n,n,n,n,x,x,x,x,x,x
CCn1nnnc1SCC(=O)Nc1nc(-c2cccs2)cs1,x,n,n,n,-4.1,n,n,n,u,n,0.014,n
CC(C)n1c(=S)[nH]c2scc(-c3cccs3)c2c1=O,x,x,x,x,110,x,0.0233,0.0923,0.0883,0.09,0.0926,0.0847
COCCNC(=S)N/N=C(\C)c1cc2ccccc2o1,n,n,n,n,19,n,n,0.025,u,0.022,0.029,0.018
CCn1cc(C2=NOC(C(=O)Nc3cc(C)nn3-c3ccccc3)C2)c(C)n1 (configuration not stated),n,n,n,n,4.55,n,n,u,n,n,n,n
O=C(N/N=C/c1ccco1)c1ccc(OCc2ccccc2)cc1,x,x,x,x,n,x,x,x,x,x,x,x
C=CCNc1oc(COc2ccc(C)cc2)nc1C#N,x,n,n,n,x,n,n,n,n,n,u,n
COc1ccc2c(C)cc(C)nc2n1,n,x,x,x,n,x,x,x,x,x,x,x
CCNc1ccc(S(=O)(=O)N(C)C)cc1NCC(=O)Nc1ccccc1F,n,n,n,n,n,n,x,x,x,x,x,x
O=C(N/N=C/c1ccco1)c1ccncc1,x,n,n,n,n,n,x,x,x,x,x,x
COc1cc(-c2nnc(SC/C=C/c3ccccc3)n2N)cc(OC)c1OC,x,n,n,n,-6,n,n,n,n,n,n,n
Cc1ccsc1C(=O)OCc1nc2ccccc2c(=O)[nH]1,n,n,n,n,x,n,n,n,n,n,n,u
CC1=NN(CCC#N)C(=O)/C1=C/c1ccc(N(C)C)cc1,n,n,n,n,n,n,x,x,x,x,x,x
COc1cc2c(cc1OC)CN(Cc1cc(=O)oc3c(C)c(C)ccc13)CC2,x,n,n,n,n,n,x,x,x,x,x,x
COc1cc(C#N)c(NC(=S)N2CCOCC2)cc1OC,n,n,n,n,x,n,x,x,x,x,x,x
CC(C)(CC(=O)O)CC(=O)Nc1ccc(Oc2ccc(C(C)(C)C)cc2)nc1,x,x,x,x,4.85,x,n,n,n,n,n,n
COc1cccc(/C=N/NC(=O)c2ccccc2N(Cc2ccccc2)S(=O)(=O)c2ccccc2)c1OC,x,n,n,n,x,n,x,x,x,x,x,x
Cc1sc2ncnc(SC(C)C#N)c2c1C (configuration not stated),x,n,x,x,3.8,n,u,0.026,n,0.01,u,u
N#CCCC(CCC#N)C1=NCCc2ccccc21,x,x,x,x,n,x,x,x,x,x,x,x
Cn1c(C(=O)N2CCc3ccccc3C2)cc2c(=O)n3ccccc3nc21,n,n,n,n,x,n,n,0.00626,n,n,0.0153,n
CCN1CCN(CCCNC(=O)C2c3ccccc3C(=O)N(c3ccc(OC)cc3)C2c2ccc(OC)cc2)CC1 (configuration not stated),n,n,n,n,n,n,x,x,x,x,x,x
SMILES,ROMK mod,ABCB1 inh,PMI act hi M6P,PMI activator,KCC2 mod,ABCG2 block,KCC2 secondary,KCC2 bumet counter,KCC2 secondary2,HEK counter1,KCC2 ouabain,HEK293 Tl flux2
Cc1ccc(Cc2c[nH]c(=S)s2)cc1,x,n,n,n,194,n,u,0.143,0.109,0.112,0.136,0.0994
O=C(CSc1nnc(-c2ccccc2Br)o1)N1CCc2ccccc2C1,x,n,n,n,-5.4,n,n,n,0.021,u,0.011,n
CCCCC(=O)NC(=S)NNC(=O)c1ccc(OC)cc1,n,n,n,n,27,n,0.021,0.053,n,u,0.039,u
Cc1[nH]n(-c2ccccc2)c(=O)c1-c1ccccc1,x,n,n,n,n,n,x,x,x,x,x,x
CC(=O)c1cc(NC(=O)c2ccc(Cl)cc2)c(=O)oc1/C=C/N(C)C,x,n,n,n,-3,n,u,-0.0026,0.021,0.0027,0.008,0.0048
CCSc1nc2c(c(=O)[nH]c(=O)n2C)n1C/C=C(/C)Cl,n,n,n,n,7.02,n,n,n,n,n,n,n
CCCCNC(=O)c1ccccc1NC(=O)CCC,n,n,n,n,n,n,x,x,x,x,x,x
O=C(Oc1cc(Cl)ccc1Cl)c1ccc(N2CCOCC2)c([N+](=O)[O-])c1,n,n,n,n,n,n,x,x,x,x,x,x
S=C(N=Nc1ccccc1)NNc1ccccc1,x,n,2.7,n,22.6,n,n,0.0178,0.0392,0.0188,0.0271,0.024
O=C(COc1ccc(Cl)cc1Cl)OCC(=O)N1CCCc2ccccc21,x,n,n,n,n,n,x,x,x,x,x,x
Cc1c(F)cccc1NC(=O)CCCCCC1NC(=O)NC1C (configuration not stated),n,n,n,n,n,n,x,x,x,x,x,x
O=C(N/N=C/c1cc(Cl)cc(Cl)c1O)c1ccncc1,x,x,x,x,n,x,x,x,x,x,x,x
COc1ccc(CNn2c(-c3cccc(C)c3)nc3ccccc3c2=O)cc1OC,n,n,n,n,x,n,n,n,n,n,n,n
O=C(CCS(=O)(=O)c1ccc(Br)s1)NC1CCCC1,n,n,n,n,x,n,n,n,n,n,n,n
C/C(=N\NC(=O)c1cc([N+](=O)[O-])cc([N+](=O)[O-])c1)c1ccco1,n,n,n,n,38,n,0.03,0.075,u,0.038,0.055,0.017
C/C(=N\NC(=O)c1ccc(NS(=O)(=O)c2cccs2)cc1)c1cccs1,n,n,n,n,n,n,x,x,x,x,x,x
